Data published in ChEMBL document CHEMBL4152356, “Amphipathic sulfonamidobenzamides mimicking small antimicrobial marine natural products; investigation of antibacterial and anti-biofilm activity against antibiotic resistant clinical isolates” (Bioorg Med Chem, 2018).

Key:
Escherichia coli [1] = assay: Antibacterial activity against Escherichia coli clinical isolates after 24 hrs by microdilution method; type: functional
Method in brief: (§1)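 Clinical isolate screen by broth microdilution with about 1-1.2 × 10^6 cells/ml and 24 h incubation. MIC is the lowest concentration with no growth. For isolate collections, MIC90 is the MIC inhibiting ≥90% of isolates. Multidrug resistance was defined as resistance to at least […] antimicrobial class.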

[2] = Selectivity index, ratio of EC50 for human RBC to MIC for methicillin resistant Staphylococcus epidermidis RP62A ATCC 35984/CCUG 31568; type: toxicity; details: human red blood cells (RBC), read-out: Selectivity Index
Method in brief: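 SI = hemolytic EC50 / MRSE MIC. Hemolysis: washed human RBCs (heparinized blood, healthy adult donor) at 10% in PBS pH 7.4, mixed 9:1 with serial compound dilutions, 37 °C for 1 h. 0.05% Triton X-100 set 100% lysis, 0.5% DMSO set baseline. MIC from MHB microdilution, 35 °C, […].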

Pseudomonas aeruginosa [3] = assay: Antibacterial activity against Pseudomonas aeruginosa clinical isolates after 24 hrs by microdilution method; type: functional; method in brief: as §1
Bacillus subtilis = assay: Antibacterial activity against Bacillus subtilis 168 ATCC 23857 after 48 hrs by microdilution method; type: functional; details: subsp. subtilis str. 168 ATCC 23857, 48 h
Method in brief: (§2)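 Broth microdilution (CLSI M07-A9, modified) in Mueller-Hinton broth; inoculum about 2.5-3 × 10^4 cells/ml mixed 1:1 with serial compound dilutions. Stock solutions in up to 100% DMSO, final DMSO ≤1%. Incubated 35 °C for 48 h.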

Staphylococcus aureus [4] = assay: Antibacterial activity against Staphylococcus aureus ATCC 9144 after 48 hrs by microdilution method; type: functional; details: ATCC 9144, 48 h; method in brief: as §2
[5] = test system: Corynebacterium glutamicum; assay: Antibacterial activity against Corynebacterium glutamicum ATCC 13032 after 48 hrs by microdilution method; type: functional; details: ATCC 13032, 48 h; method in brief: as §2
Pseudomonas aeruginosa [6] = assay: Antibacterial activity against Pseudomonas aeruginosa PAO1 DSM 19880 ATCC 15692 after 48 hrs by microdilution method; type: functional; details: PAO1 DSM 19880 ATCC 15692, 48 h; method in brief: as §2
Enterococcus sp. = assay: Antibacterial activity against Enterococcus sp. clinical isolates after 24 hrs by microdilution method; type: functional; method in brief: as §1
[7] = test system: Staphylococcus epidermidis; assay: Antibacterial activity against methicillin resistant Staphylococcus epidermidis RP62A ATCC 35984/CCUG 31568 after 48 hrs by microdilution method; type: functional; details: RP62A ATCC 35984/CCUG 31568, 48 h
Method in brief: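 Broth microdilution (modified CLSI M07-A9) against the MRSE reference strain. Inoculum of about 2.5-3 × 10^4 cells/ml in Mueller-Hinton broth mixed 1:1 with serial compound dilutions; final DMSO ≤1%. Incubated 35 °C, 48 h.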

MRC5 = assay: Cytotoxicity against human MRC5 cells after 72 hrs by MTS assay; type: cell-based; details: MRC5, 72 h
Method in brief: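 MRC-5 lung fibroblasts in DMEM with 10% FBS, 37 °C, 5% CO2; seeded at 4000 cells/well, adhered 24 h, medium replaced. Two-fold dilutions up to 100 µg/ml for 72 h, then MTS for 1 h and absorbance at 485 nm. Controls were 1% DMSO (negative) and 0.5% Triton X-100 (positive). EC50 is the concentration giving 50% inhibition of survival.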

Escherichia coli [8] = assay: Antibacterial activity against Escherichia coli ATCC 25922 after 48 hrs by microdilution method; type: functional; details: ATCC 25922, 48 h; method in brief: as §2
Erythrocyte = assay: Hemolytic activity against human RBC measured after 1 hr; type: cell-based
Method in brief: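 Washed human RBCs from a healthy donor (heparinized) at 10% in PBS pH 7.4, mixed 9:1 with serial compound dilutions, 37 °C for 1 h. Baseline set by 0.5% DMSO in 50% PBS, 100% lysis by 0.05% Triton X-100. EC50 is the concentration giving 50% lysis.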

Staphylococcus aureus [9] = assay: Antibacterial activity against Staphylococcus aureus clinical isolates after 24 hrs by microdilution method; type: functional; method in brief: as §1
Klebsiella pneumoniae = assay: Antibacterial activity against Klebsiella pneumoniae clinical isolates after 24 hrs by microdilution method; type: functional; method in brief: as §1
[10] = test system: Staphylococcus epidermidis; assay: Antibiofilm activity against Staphylococcus epidermidis RP62A ATCC 35984/CCUG 31568 incubated for 24 +/- 2 hrs by crystal violet staining based assay; type: functional
Method in brief: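 Mature S. epidermidis RP62A biofilms: filtered overnight TSB culture adjusted to 2 McFarland, diluted in TSB with 1% glucose to about 6 × 10^6 CFU/ml, grown 24 ± 2 h at 37 °C static, then PBS-washed. Compounds in 50% TSBglu added for 24 ± 2 h at 37 °C. Biomass given as % of untreated control; ≥90% eradication threshold. Compounds tested at 2x, 5x and 10x MIC, 4-8 parallels on 2-3 plates, highest and lowest values excluded.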

Compound | MIC (Escherichia coli [1]) | selectivity ratio [2] | MIC (Pseudomonas aeruginosa [3]) | MIC (Bacillus subtilis) | MIC (Staphylococcus aureus [4]) | MIC [5] | MIC (Pseudomonas aeruginosa [6]) | MIC (Enterococcus sp.) | MIC [7] | EC50 (MRC5) | MIC (Escherichia coli [8]) | EC50 (Erythrocyte) | MIC (Staphylococcus aureus [9]) | MIC (Klebsiella pneumoniae) | MBIC=>90 [10]
CC(C)(C)c1cc(C(C)(C)C)cc(S(=O)(=O)Nc2ccccc2C(=O)NCCNC(=N)N)c1.Cl | 64 µg/mL | 10 | 32 µg/mL | 8 µg/mL | 4 µg/mL | 4 µg/mL | 64 µg/mL | 32 µg/mL | 8 µg/mL | 42 µg/mL | 32 µg/mL | 77 µg/mL | 8 µg/mL | 128 µg/mL | –
CC(C)(C)c1cc(C(C)(C)C)cc(S(=O)(=O)Nc2ccc(CC(=O)NCCNC(=N)N)cc2)c1.Cl | 64 µg/mL | 13 | 64 µg/mL | 8 µg/mL | 16 µg/mL | 8 µg/mL | 64 µg/mL | 32 µg/mL | 8 µg/mL | 55 µg/mL | 64 µg/mL | 101 µg/mL | 16 µg/mL | 128 µg/mL | 40 µg/mL
CC(C)(C)c1cc(C(C)(C)C)cc(S(=O)(=O)Nc2ccccc2C(=O)NCCN)c1.Cl | 128 µg/mL | 2 | 128 µg/mL | 32 µg/mL | 32 µg/mL | 16 µg/mL | 128 µg/mL | 32 µg/mL | 32 µg/mL | 10 µg/mL | 64 µg/mL | 56 µg/mL | 32 µg/mL | 128 µg/mL | –
CN(c1ccc(C(=O)NCCN)cc1)S(=O)(=O)c1cc(C(C)(C)C)cc(C(C)(C)C)c1.Cl | – | 3 | – | 8 µg/mL | 16 µg/mL | 16 µg/mL | 32 µg/mL | – | 16 µg/mL | 5 µg/mL | 16 µg/mL | 53 µg/mL | – | – | –
CC(C)(C)c1cc(C(C)(C)C)cc(S(=O)(=O)N2CCC[C@H]2C(=O)NCCNC(=N)N)c1.Cl | – | > 4 | – | 32 µg/mL | 64 µg/mL | 8 µg/mL | 128 µg/mL | – | 32 µg/mL | > 100 µg/mL | > 128 µg/mL | > 128 µg/mL | – | – | –
CC(C)(C)c1cc(C(C)(C)C)cc(S(=O)(=O)N2CCC(C(=O)NCCNC(=N)N)CC2)c1.Cl | – | 8 | – | 16 µg/mL | 16 µg/mL | 4 µg/mL | 128 µg/mL | – | 16 µg/mL | > 100 µg/mL | 64 µg/mL | 124 µg/mL | – | – | 80 µg/mL
CC(C)(C)c1cc(C(C)(C)C)cc(S(=O)(=O)Nc2ccc(C(=O)NCCN)cc2)c1.Cl | – | 2 | – | 16 µg/mL | 32 µg/mL | 8 µg/mL | 64 µg/mL | – | 32 µg/mL | 25 µg/mL | 64 µg/mL | 63 µg/mL | – | – | –
CC(C)(C)c1cc(C(=O)Nc2ccccc2C(=O)NCCNC(=N)N)cc(C(C)(C)C)c1.Cl | – | – | – | – | – | – | – | – | – | 22 µg/mL | – | – | – | – | –
CC(C)(C)c1cc(C(C)(C)C)cc(S(=O)(=O)Nc2ccc(CC(=O)NCCN)cc2)c1.Cl | – | 5 | – | 16 µg/mL | 32 µg/mL | 16 µg/mL | 64 µg/mL | – | 16 µg/mL | 20 µg/mL | 64 µg/mL | 73 µg/mL | – | – | –
Cc1cc(C)cc(S(=O)(=O)Nc2ccc(C(=O)NCCNC(=N)N)cc2)c1.Cl | – | > 2 | – | 64 µg/mL | 128 µg/mL | 64 µg/mL | > 128 µg/mL | – | 64 µg/mL | > 100 µg/mL | > 128 µg/mL | > 128 µg/mL | – | – | –
CN(c1cccc(C(=O)NCCN)c1)S(=O)(=O)c1cc(C(C)(C)C)cc(C(C)(C)C)c1.Cl | – | 2 | – | 8 µg/mL | 16 µg/mL | 8 µg/mL | 32 µg/mL | – | 16 µg/mL | 10 µg/mL | 16 µg/mL | 26 µg/mL | – | – | –
CC(C)(C)c1cc(C(C)(C)C)cc(S(=O)(=O)NCc2ccc(C(=O)NCCN)cc2)c1.Cl | – | 6 | – | 8 µg/mL | 32 µg/mL | 8 µg/mL | 32 µg/mL | – | 16 µg/mL | 20 µg/mL | 32 µg/mL | 92 µg/mL | – | – | –
CC(C)(C)c1cc(C(C)(C)C)cc(S(=O)(=O)Nc2cccc(C(=O)NCCN)c2)c1.Cl | – | 7 | – | 8 µg/mL | 16 µg/mL | 8 µg/mL | 64 µg/mL | – | 8 µg/mL | 16 µg/mL | 32 µg/mL | 58 µg/mL | – | – | –
CC(C)(C)c1cc(C(C)(C)C)cc(S(=O)(=O)Nc2cc3ccccc3cc2C(=O)NCCN)c1.Cl | 32 µg/mL | 5 | 32 µg/mL | 4 µg/mL | 4 µg/mL | 2 µg/mL | 32 µg/mL | 8 µg/mL | 4 µg/mL | 22 µg/mL | 8 µg/mL | 21 µg/mL | 8 µg/mL | 128 µg/mL | –
CN(c1ccc(C(=O)NCCCN)cc1)S(=O)(=O)c1cc(C(C)(C)C)cc(C(C)(C)C)c1.Cl | – | 2 | – | 8 µg/mL | 16 µg/mL | 8 µg/mL | 32 µg/mL | – | 16 µg/mL | 9 µg/mL | 16 µg/mL | 28 µg/mL | – | – | –
